The source of these data is ChEMBL document CHEMBL3102812 (J Med Chem, 2013).

Converted amounts (≈) assume the structure as drawn. The source made the active and inactive calls. Where only a bound is given, the exact number is not on record here.

In data set [1] the test system is Trypanosoma cruzi. The data set is described as follows: Antitrypanosomal activity against Trypanosoma cruzi Tulahuen 6 infected in Swiss mouse assessed as mouse survival at 100 mg/kg, po qd administered on day 8 post-infection for 20 days followed by 10 days non-treatment period followed by three cycles of immunosuppression measured on day 58 post-infection by microscopic analysis. Also on record: dose 100 mg/kg. In kind it is functional, organism-based.

The test system of data set [2] is Trypanosoma cruzi. The data set can be described thus: Antitrypanosomal activity against Trypanosoma cruzi Tulahuen 6 infected in Swiss mouse assessed as mouse survival at 100 mg/kg, po qd administered on day 8 post-infection measured on same day by microscopic analysis. In kind it is functional, organism-based. Also noted: dose 100 mg/kg.
A short description of data set [3]: Plasma concentration in Swiss mouse at 20 mg/kg, po after 0.5 hrs by LC/MS analysis.
In data set [4] the test system is Trypanosoma cruzi. The data set can be described thus: Antitrypanosomal activity against Trypanosoma cruzi Tulahuen 6 amastigotes infected in rat L6 cells after 96 hrs by colorimetric method. In kind it is functional, organism-based. The settings on record: Tulahuen 6, L6, 96 h.
The subject of data set [5] is Trypanosoma cruzi. The data set is described as follows: Antitrypanosomal activity against Trypanosoma cruzi Tulahuen 6 infected in Swiss mouse assessed as reduction in blood parasitemia at 20 mg/kg, po qd administered on day 8 post-infection for 10 days by microscopic analysis. In kind it is functional, organism-based. Also noted: dose 20 mg/kg. The gist of the method: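 Infected Swiss mice dosed orally at 20 mg/kg once daily for up to 10 days starting day 8 pi; blood parasitemia followed by microscopy throughout dosing, scored as cleared or not during the dosing period.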

The subject of data set [6] is Mus musculus. The data set is described as follows: Toxicity in Swiss mouse at 20 mg/kg, po. The settings on record: in vivo.
Data set [7] in a line: Plasma concentration in Swiss mouse at 20 mg/kg, po after 24 hrs by LC/MS analysis.
The test system of data set [8] is Trypanosoma cruzi. The data set can be described thus: Antitrypanosomal activity against Trypanosoma cruzi Tulahuen 6 infected in Swiss mouse assessed as mouse survival at 5 mg/kg, po qd administered on day 8 post-infection measured on same day by microscopic analysis. In kind it is functional, organism-based. Also on record: dose 5 mg/kg.
The nature of data set [9]: Kinetic aqueous solubility of the compound in phosphate buffer at pH 2 by nephelometric analysis. The settings on record: phosphate buffer.
In data set [10] the test system is Trypanosoma cruzi. The data set is described as follows: Antitrypanosomal activity against Trypanosoma cruzi Tulahuen 6 infected in Swiss mouse at 5 mg/kg, po qd administered on day 8 post-infection for 20 days followed by 10 days non-treatment period followed by three cycles of immunosuppression measured on day 58 post-infection by PCR analysis. Also on record: dose 5 mg/kg. Type of data set: functional, organism-based.

In data set [11] the test system is Mus musculus. The data set can be described thus: Toxicity in Swiss mouse assessed as weight loss at 25 mg/kg, po bid for 2.5 days. In kind it is organism-based. Also on record: dose 25 mg/kg, route oral. The note with it: in vivo, 60 h. The gist of the method:
(§1)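 Acute toxicity by stepwise cumulative oral dosing in two mice per compound: 25 and/or 50 mg/kg twice daily for 2.5 days to […]; animals observed for 1 week after the last dose for adverse effects and weight loss.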

Data set [12] has as its system Trypanosoma cruzi. The data set can be described thus: Antitrypanosomal activity against Trypanosoma cruzi Tulahuen 6 infected in Swiss mouse assessed as mouse survival at 10 mg/kg, po qd administered on day 8 post-infection for 20 days measured on day 28 post-infection by microscopic analysis. Type of data set: functional, organism-based. Also noted: dose 10 mg/kg. The gist of the method:
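Outbred female Swiss mice (~8 weeks) infected with mouse-passaged Tulahuen TcVI trypomastigotes; oral dosing once daily for 20 days from day 8 post-infection, suspension in 0.5% HPMC, 0.4% Tween 80, 0.5% benzyl alcohol, 5% DMSO in water; blood parasitemia by microscopy (LOD 20 000 parasites/mL); mice with recurring parasitemia euthanized; survival counted per starting group; 10-day untreated period days 28–37.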

The test system of data set [13] is Mus musculus. The data set can be described thus: Toxicity in Swiss mouse assessed as weight loss at 50 mg/kg, po bid for 2.5 days. In kind it is organism-based. The settings on record: in vivo, 60 h. Also noted: dose 50 mg/kg, route oral. The gist of the method:
as §1

Data set [14] concerns Trypanosoma cruzi. The data set can be described thus: Antitrypanosomal activity against Trypanosoma cruzi Tulahuen 6 infected in Swiss mouse assessed as mouse survival at 5 mg/kg, po qd administered on day 8 post-infection for 20 days followed by 10 days non-treatment measured on day 37 post-infection by microscopic analysis. Type of data set: functional, organism-based. Also noted: dose 5 mg/kg.

Data set [15] can be described thus: Half life in Swiss mouse at 20 mg/kg, po by LC/MS analysis. The note with it: in vivo. Also noted: dose 20 mg/kg, route oral. In kind it is ADME, organism-based.
Data set [16] deals with Trypanosoma cruzi. The data set is described as follows: Antitrypanosomal activity against Trypanosoma cruzi Tulahuen 6 infected in Swiss mouse assessed as mouse survival at 10 mg/kg, po qd administered on day 8 post-infection measured on same day by microscopic analysis. In kind it is functional, organism-based. Also noted: dose 10 mg/kg.
Data set [17] is described as follows: Plasma clearance in Swiss mouse at 2 mg/kg, iv and 20 mg/kg, po by LC/MS analysis. Type of data set: ADME, organism-based.
Data set [18] addresses Cytochrome P450 3A4 (Homo sapiens, UniProt P08684). The data set is described as follows: Inhibition of CYP3A4 in human liver microsomes assessed as 6beta-hydroxylation of testosterone.
Data set [19] concerns Trypanosoma cruzi. The data set is described as follows: Antitrypanosomal activity against Trypanosoma cruzi Tulahuen 6 infected in Swiss mouse assessed as mouse survival at 5 mg/kg, po qd administered on day 8 post-infection for 20 days measured on day 28 post-infection by microscopic analysis. Type of data set: functional, organism-based. Also on record: dose 5 mg/kg.
The nature of data set [20]: Kinetic aqueous solubility of the compound in phosphate buffer at pH 6.5 by nephelometric analysis.
Data set [21] is described as follows: Half life in Swiss mouse at 2 mg/kg, iv by LC/MS analysis. Type of data set: ADME, organism-based. Also noted: dose 2 mg/kg, route intravenous. The note with it: in vivo.
A short description of data set [22]: Volume of distribution at steady state in Swiss mouse at 2 mg/kg, iv and 20 mg/kg, po by LC/MS analysis. In kind it is ADME, organism-based. The settings on record: in vivo, read-out: Vdss.
The nature of data set [23]: Partition coefficient, log D of the compound at pH 7.4 by chromatographic method. The note with it: octanol/water.
Data set [24] has as its system Trypanosoma cruzi. The data set is described as follows: Antitrypanosomal activity against Trypanosoma cruzi Tulahuen 6 infected in Swiss mouse assessed as mouse survival at 10 mg/kg, po qd administered on day 8 post-infection for 20 days followed by 10 days non-treatment measured on day 37 post-infection by microscopic analysis. Type of data set: functional, organism-based. Also on record: dose 10 mg/kg.

Data set [25] deals with Mus musculus. The data set can be described thus: Oral bioavailability in Swiss mouse at 20 mg/kg by LC/MS analysis. Type of data set: ADME, organism-based. The settings on record: in vivo.

Chain of Cytochrome P450 3A4 (P08684 whole entry): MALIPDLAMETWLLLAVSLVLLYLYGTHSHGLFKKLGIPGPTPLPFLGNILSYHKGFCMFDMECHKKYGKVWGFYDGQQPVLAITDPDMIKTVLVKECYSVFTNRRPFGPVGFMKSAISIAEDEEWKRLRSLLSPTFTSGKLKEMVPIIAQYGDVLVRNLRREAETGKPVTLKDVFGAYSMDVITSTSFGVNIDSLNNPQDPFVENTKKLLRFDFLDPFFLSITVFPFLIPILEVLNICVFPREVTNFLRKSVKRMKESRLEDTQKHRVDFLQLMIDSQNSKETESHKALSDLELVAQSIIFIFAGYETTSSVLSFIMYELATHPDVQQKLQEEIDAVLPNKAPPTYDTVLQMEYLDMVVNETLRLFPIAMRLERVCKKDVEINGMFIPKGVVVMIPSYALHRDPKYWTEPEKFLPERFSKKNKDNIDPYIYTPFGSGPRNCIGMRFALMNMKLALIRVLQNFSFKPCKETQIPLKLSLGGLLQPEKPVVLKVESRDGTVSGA

With `O=C(Cn1ccnc1[N+](=O)[O-])NCc1ccccc1`, in data set [1], the outcome was inactive. The outcome in data set [2] was Active.

For orientation: IC50 means the concentration that inhibits the measured activity by half. `CC(C)(C)NC(=O)N1CCC(NC(c2ccc(C(F)(F)F)cc2)c2cccnc2)CC1` (stereo unspecified): the concentration at 0.5 h in data set [3] was found to be 3260 nM. This compound also came in with a concentration for half-maximal inhibition (IC50) in data set [4] of 0.061 µM. For the same compound, in [5], the result was inactive. In data set [6], the Activity result is on record as “Non-toxic”. The compound also registered a concentration at 24 h in data set [7] of 1 nM.

In general, kinetic solubility refers to the concentration staying in solution when a stock, usually in DMSO, is diluted into the medium. By half-life is commonly meant the time needed for the level to fall by half in the phase considered. Read a low half-life as fast loss. Broadly, the chromatographic logD is a lipophilicity value derived from retention on a column. Lower therefore signals a more hydrophilic compound. In the case of `O=C([C@@H](c1ccc(Cl)cc1)c1cccnc1)N1CCN(c2ccc(C(F)(F)F)cc2)CC1`, the outcome in data set [8], in data set [12], in data set [14], in data set [16], in [19] and in data set [24] was Active. The figures for the kinetic solubility in data set [9] and in [20] were > 100 µg/mL and 1.6 µg/mL (≈ 3.48 µM), respectively. For the same compound, the result in [10] was inactive. The Activity result in [11], in data set [13] and in data set [6] was “Non-toxic” each time. Moreover, the half-life in data set [15] was 8.2 h; in data set [21] it was 5.9 h. Also, the clearance in data set [17] was 7.7 mL/min/kg. Further, in data set [18], the IC50 came out at 15 µM. Moreover, the Vd in [22] worked out at 4.2 L/kg. Besides, in data set [23], the chromatographic logD was 4.5. For the same compound, the F in [25] is recorded as 64%.
